# Assay results gathered from unrelated publications.
# Each line is one published result; the experiments were not run side by side.
# Matrix: plasma
SMILES,species,route,dose,setting,Cmax
CC(C)(O)c1ccccc1-c1ccc2[nH]c(/C=C/c3ccc(C(F)(F)F)cc3)nc2c1,male human,oral,60 mg,"single dose, fasted, healthy volunteers",177 ng/mL
CCc1nc2c(C)cc(N3CCN(CC(=O)N4CC(O)C4)CC3)cn2c1N(C)c1nc(-c2ccc(F)cc2)c(C#N)s1,human,oral,1000 mg,"single dose, fed, healthy volunteers",11800 ng/mL
Cn1c(=O)oc2ccc(-c3ccc(C[C@@H](C#N)NC(=O)[C@@H]4CNCCCO4)cc3)cc21,male human,oral,15 mg,"single dose, healthy volunteers",202 nM
COCCOc1cnc2ccn([C@H](C)c3nnc4c(F)cc(-c5cnn(C)c5)cn34)c(=O)c2c1,human,oral,25 mg,"multiple doses, once daily, patients",600 ng/mL
C[C@@]1(c2cc(NC(=O)c3ccc(C#N)cn3)ccc2F)C=CSC(N)=N1,human,oral,3 mg,single dose,17.2 ng/mL
CO[C@H]1CC[C@H](N2C(=O)CNc3ncc(-c4ccc(C(C)(C)O)nc4)nc32)CC1,human,oral,7.5 mg,patients,45.8 ng/mL
Cn1cc(-c2ccc(S(=O)(=O)[C@@H]3C[C@@H](C(=O)NC4(C#N)CC4)N(C(=O)C4(C(F)(F)F)CC4)C3)c(C(F)(F)F)c2)cn1,human,oral,3 mg,"single dose, fasted, healthy volunteers",20.8 ng/mL
CO[C@@H]1[C@H](OC(=O)N2CC(CCN3CCOCC3)C2)CC[C@]2(CO2)[C@H]1[C@@]1(C)O[C@@H]1CC=C(C)C,human,subcutaneous,1.2 mg,"single dose, healthy volunteers",7.04 ng/mL
COc1ccc([C@@H]2CN(C(=O)[C@@H](O)CO)C[C@@]2(C)[C@@H](C)O)cc1OC1CN(c2ccc(C)cn2)C1,human,oral,0.5 mg,"single dose, healthy volunteers",30 ng/mL
CCn1c(=O)c(-c2cc(NC(=O)Nc3ccccc3)c(F)cc2Br)cc2cnc(NC)cc21,human,oral,50 mg,"single dose, patients",339 ng/mL
CC(C)n1cc(C#N)c2cc(-n3cc(C(=O)O)cn3)ccc21,human,oral,100 mg,"single dose, fasted, healthy volunteers",3520 ng/mL
COc1cc(C(=O)NC2CCN(C)CC2)c(F)cc1Nc1ncc(C(F)(F)F)c(Oc2cccc3c2C(=O)N(C)C3)n1,human,oral,50 mg,"single dose, patients",312 nM
